Assay results as given in ChEMBL document CHEMBL1148736, “N-Acylthiadiazolines, a new class of liver X receptor agonists with selectivity for LXRbeta” (J Med Chem, 2007).
The source made the active and inactive calls. The rule behind the calls is not given here.

Key:
[1] = biological target: T1, Oxysterols receptor LXR-alpha (Homo sapiens) (UniProt Q13133); assay: Agonist activity at GAL-linked human LXRalpha expressed in THP1 cells assessed as stimulation of co-activator recruitment by FRET assay relative to GW-3965; type: functional
T1 sequence (whole entry): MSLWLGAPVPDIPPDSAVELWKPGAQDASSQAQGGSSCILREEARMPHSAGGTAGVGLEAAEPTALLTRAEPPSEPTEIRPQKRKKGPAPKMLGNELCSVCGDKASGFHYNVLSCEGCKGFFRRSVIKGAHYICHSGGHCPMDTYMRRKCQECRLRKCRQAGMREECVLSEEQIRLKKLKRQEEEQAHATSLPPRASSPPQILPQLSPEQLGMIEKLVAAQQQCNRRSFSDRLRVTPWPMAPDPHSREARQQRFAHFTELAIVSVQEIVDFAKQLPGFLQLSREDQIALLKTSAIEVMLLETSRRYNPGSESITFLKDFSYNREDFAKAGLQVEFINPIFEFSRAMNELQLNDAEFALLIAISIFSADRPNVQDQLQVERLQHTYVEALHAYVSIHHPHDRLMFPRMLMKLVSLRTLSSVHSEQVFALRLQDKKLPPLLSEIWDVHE
Method in brief: (§1)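 Cell-free TR-FRET coactivator recruitment: 20 nM His-tagged hLXRα or hLXRβ, 300 nM biotinylated SRC-1 peptide, Eu-anti-His antibody, APC-streptavidin. 12-point curves from 20 µM; 1 h at 37 °C. Duplicate. %E = maximal coactivator recruitment relative to reference dual agonist in same experiment.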

[2] = biological target: T2, Oxysterols receptor LXR-beta (Homo sapiens, UniProt P55055); assay: Agonist activity at GAL-linked human LXRbeta expressed in THP1 cells assessed as stimulation of co-activator recruitment by FRET assay; type: functional; method in brief: as §1
T2 sequence (P55055 whole entry): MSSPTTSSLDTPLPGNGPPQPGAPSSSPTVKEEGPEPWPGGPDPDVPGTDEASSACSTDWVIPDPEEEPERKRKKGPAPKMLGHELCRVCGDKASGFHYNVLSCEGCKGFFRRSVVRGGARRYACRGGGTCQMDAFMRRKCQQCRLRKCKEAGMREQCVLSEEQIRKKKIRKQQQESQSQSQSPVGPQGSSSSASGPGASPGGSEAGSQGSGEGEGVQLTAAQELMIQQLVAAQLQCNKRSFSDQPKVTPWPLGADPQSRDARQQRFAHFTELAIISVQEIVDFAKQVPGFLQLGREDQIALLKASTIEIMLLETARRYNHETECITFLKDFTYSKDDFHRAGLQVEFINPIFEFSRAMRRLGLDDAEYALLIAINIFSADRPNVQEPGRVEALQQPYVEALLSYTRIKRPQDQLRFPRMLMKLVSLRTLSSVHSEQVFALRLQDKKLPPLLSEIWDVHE

[3] = biological target: T3, Oxysterols receptor LXR-beta (Homo sapiens) (UniProt P55055); assay: Agonist activity at GAL-linked human LXRbeta expressed in THP1 cells assessed as stimulation of co-activator recruitment by FRET assay relative to GW-3965; type: functional; method in brief: as §1
T3 sequence (whole entry): T2 sequence (P55055 whole entry)

THP-1 [4] = assay: Increase in ABCA1 gene expression in THP1 cells at 1 uM relative to GW-3965; type: functional, Homo sapiens
Method in brief: (§2)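 THP-1 cells differentiated with 40 ng/mL PMA for 1 day, then switched to RPMI with 2% lipoprotein-deficient FBS. Compound added 6 h later at 1 or 10 µM in DMSO, incubated 24 h. ABCA1 mRNA by one-step TaqMan qRT-PCR, triplicate, multiplexed with 36B4; fold induction vs DMSO, expressed relative to reference dual agonist.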

THP-1 [5] = assay: Increase in ABCA1 gene expression in THP1 cells at 10 uM relative to GW-3965; type: functional, Homo sapiens; method in brief: as §2
[6] = biological target: T4, Oxysterols receptor LXR-alpha (Homo sapiens, UniProt Q13133); assay: Agonist activity at GAL-linked human LXRalpha expressed in THP1 cells assessed as stimulation of coactivator recruitment by FRET assay; type: functional; method in brief: as §1
T4 sequence (Q13133 whole entry): T1 sequence (whole entry)

[7] = biological target: T1, Oxysterols receptor LXR-alpha (Homo sapiens); assay: Displacement of [3H]T-0901317 from GAL-linked human LXRalpha expressed in THP1 cells at 20 uM by SPA relative to GW-3965; type: cell-based; conditions: THP-1
Method in brief: (§3)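 Scintillation proximity displacement with His-tagged hLXRα or hLXRβ LBD (200 ng/well) and 30 nM [3H]T0901317. Beads 0.2 mg/well in phosphate buffer with EDTA, NaCl, DTT, CHAPS, 10% glycerol. 12-point curves from 20 µM; shaken 3 h at room temperature. No-competitor wells = 100% binding; nonspecific binding without protein. Efficacy = maximal displacement relative to reference dual agonist.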

[8] = biological target: T3, Oxysterols receptor LXR-beta (Homo sapiens); assay: Displacement of [3H]T-0901317 from GAL-linked human LXRbeta expressed in THP1 cells at 20 uM by SPA relative to GW-3965; type: cell-based; conditions: THP-1; method in brief: as §3
[9] = biological target: T1, Oxysterols receptor LXR-alpha (Homo sapiens); assay: Activity at human LXRalpha by Gal4 transactivation assay relative to GW-3965
Method in brief: (§4)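 GAL4 DBD fused to hLXRα or hLXRβ LBD in pcDNA3, co-transfected into HepG2 with luciferase reporter. Cells in DMEM with 10% lipoprotein-deficient FBS, 7.5 µM lovastatin, 100 µM mevalonic acid. Ligand added 24 h post-transfection as 11-point curves from 10 µM; luciferase read after 16 h. Run in quadruplicate. %E = max fold induction vs max fold induction of reference dual agonist in same experiment.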

[10] = biological target: T3, Oxysterols receptor LXR-beta (Homo sapiens); assay: Activity at human LXRbeta by Gal4 transactivation assay relative to GW-3965; method in brief: as §4
Hepatocyte = assay: Induction on FAS gene expression in human primary hepatocytes at 1 uM; type: functional, cell-based
Method in brief: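 Primary human hepatocytes treated with 1 µM compound; FAS mRNA measured by TaqMan-based qRT-PCR.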

Row | SMILES | Efficacy [1] | EC50 [2] | Efficacy [3] | Activity (THP-1 [4]) | Activity (THP-1 [5]) | EC50 [6] | Activity [3] | Efficacy [7] | Efficacy [8] | Efficacy [9] | Efficacy [10] | Activity (Hepatocyte)
1 | COc1cccc(C2SC(c3ccc(F)cc3)=NN2C(=O)c2c(F)ccc(F)c2F)c1OC (centres undefined) | < 15% | 970 nM | 74% | 35% | 42% |  |  |  |  |  |  | 
2 | COc1cccc(C2SC(c3ccc(F)cc3)=NN2C(=O)c2cccc(Cl)c2)c1OC (centres undefined) | < 15% | 250 nM | 82% | 13% | 36% |  |  |  |  |  |  | 
3 | COc1cccc(C2SC(c3ccc(Cl)c(Cl)c3)=NN2C(=O)c2c(F)cc(F)cc2F)c1OC (centres undefined) | < 15% | > 10000 nM | 51% | 18% | 46% |  |  |  |  |  |  | 
4 | COc1cccc(C2SC(c3ccc(F)cc3)=NN2C(=O)c2cc(F)cc(F)c2)c1OC (centres undefined) | 40% | 470 nM | 95% | 21% | 37% | 2100 nM |  |  |  |  |  | 
5 | COc1cccc(C2SC(c3ccc(Cl)cc3)=NN2C(=O)c2ccccc2)c1OC (centres undefined) | < 15% |  |  |  |  |  | < 15% |  |  |  |  | 
6 | COc1cccc([C@@H]2SC(c3ccc(Cl)cc3)=NN2C(=O)c2c(F)cc(F)cc2F)c1OC | < 15% |  |  | 0% | 0% |  | < 15% | < 15% | < 15% | < 15% | < 15% | 
7 | O=C(c1c(F)cc(F)cc1F)N1N=C(c2ccc(Cl)cc2)SC1c1cccc2c1OC(F)(F)O2 (centres undefined) | 71% | 800 nM | 74% | 35% | 61% | 3900 nM |  |  |  |  |  | 
8 | COc1cccc(C2SC(c3ccc(F)cc3)=NN2C(=O)c2cc(F)c(F)cc2F)c1OC (centres undefined) | < 15% | 600 nM | 40% | 30% | 48% |  |  |  |  |  |  | 
9 | COc1cccc(C2SC(c3ccc(Cl)cc3)=NN2C(=O)c2ccccc2F)c1OC (centres undefined) | < 15% | 7700 nM | 48% |  |  |  |  |  |  |  |  | 
10 | COc1cc(F)c(C(=O)N2N=C(c3ccc(F)cc3)SC2c2cccc(OC)c2OC)c(F)c1 (centres undefined) | 47% | 170 nM | 100% | 81% | 42% | 900 nM |  |  |  |  |  | 
11 | COc1cccc(C2SC(c3ccc(F)cc3)=NN2C(=O)c2cc(F)c(F)c(OC)c2F)c1OC (centres undefined) | 64% | 81 nM | 100% | 30% | 59% | 700 nM |  |  |  |  |  | 
12 | O=S(=O)(c1ccccc1)N(CC(F)(F)F)c1ccc(C(O)(C(F)(F)F)C(F)(F)F)cc1 |  |  |  |  |  |  |  |  |  |  |  | Active
13 | COc1cccc(C2SC(c3ccc(Cl)cc3)=NN2C(=O)c2c(F)cc(F)cc2F)c1 (centres undefined) | < 15% | 3700 nM | 60% |  |  |  |  |  |  |  |  | 
14 | COc1cccc(C2SC(c3ccc(Cl)cc3)=NN2C(=O)c2ccc(F)cc2F)c1OC (centres undefined) | 50% | 980 nM | 80% | 23% | 40% | 6700 nM |  |  |  |  |  | 
15 | O=C(c1c(F)cc(F)cc1F)N1N=C(c2ccc(F)cc2)SC1c1ccccc1OC(F)F (centres undefined) | 76% | 150 nM | 90% | 26% |  | 1900 nM |  |  |  |  |  | 
16 | COc1cccc(C2SC(c3ccc(F)c(F)c3)=NN2C(=O)c2cccc(F)c2)c1OC (centres undefined) | 30% | 560 nM | 83% | 27% | 47% | 1500 nM |  |  |  |  |  | 
17 | COc1ccccc1C1(C)SC(c2ccc(F)cc2)=NN1C(=O)c1c(F)cc(F)cc1F (centres undefined) | < 15% | 4000 nM | 50% |  |  |  |  |  |  |  |  | 
18 | COc1cccc(C2SC(c3ccc(F)cc3)=NN2C(=O)c2cc(F)ccc2C)c1OC (centres undefined) | 46% | 140 nM | 90% | 21% | 32% | 2400 nM |  |  |  |  |  | 
19 | COc1ccccc1C1SC(c2ccc(Cl)cc2)=NN1C(=O)c1c(F)cc(F)cc1F (centres undefined) | 80% | 35 nM | 110% | 57% | 54% | 180 nM |  |  |  |  |  | 
20 | COc1cccc(C2SC(c3ccc(F)cc3)=NN2C(=O)c2c(F)cc(Br)cc2F)c1OC (centres undefined) | 43% | 160 nM | 92% |  | 42% | 900 nM |  |  |  |  |  | 
21 | COc1cc(F)ccc1C1SC(c2ccc(F)cc2)=NN1C(=O)c1c(F)cc(F)cc1F (centres undefined) | 92% | 6 nM | 100% | 99% | 59% | 70 nM |  |  |  |  |  | 
22 | O=C(c1c(F)cc(F)cc1F)N1N=C(c2ccc(Cl)cc2)SC1c1ccccc1OC(F)(F)F (centres undefined) | < 15% | 3400 nM | 31% |  | 23% |  |  |  |  |  |  | 
23 | COc1cccc(C2SC(c3ccc(C)cc3)=NN2C(=O)c2c(F)cc(F)cc2F)c1OC (centres undefined) | 52% | 200 nM | 98% | 24% | 34% | 1400 nM |  |  |  |  |  | 
